Experimental data taken from ChEMBL document CHEMBL4765399, “Design, synthesis, and biological evaluation of 5-((8-methoxy-2-methylquinolin-4-yl)amino)-1H-indole-2-carbohydrazide derivatives as novel Nur77 modulators” (Eur J Med Chem, 2020).
Active and inactive are the calls of the source. The calls are words filed in the database; no cut-off is given here.

What was measured:
HepG2 [1] = assay: Induction of apoptosis in human HepG2 cells assessed as early apoptotic cells at 1 uM incubated for 12 hrs by Annexin V-FITC/PI staining based flow cytometry (reference value: 3.99%); format: functional
SMMC-7721 = assay: Induction of endoplasmic reticulum stress in human SMMC-7721 cells assessed as increase in TRB3 protein expression incubated for 12 hrs by Western blot analysis; format: functional, cell-based; details: dose 0.5-2 µM
In short: (§1)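 HepG2, QGY-7703 and SMMC-7721 treated with graded concentrations for 12 h. Lysed in RIPA with inhibitors; 40-80 µg protein separated by SDS-PAGE, blotted to nitrocellulose, blocked 1 h in 5% milk, primary antibodies overnight (LC3, Beclin1, Bip, CHOP, TRB3), HRP secondaries, chemiluminescence.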

HepG2 [2] = assay: Induction of endoplasmic reticulum stress in human HepG2 cells assessed as increase in CHOP protein expression incubated for 12 hrs by Western blot analysis; format: functional, cell-based; details: dose 0.5-2 µM; in short: as §1
HepG2 [3] = assay: Induction of apoptosis in human HepG2 cells assessed as cleaved caspase-9 expression at 2 uM pretreated with autophagy inhibitor, 3-methyladenine for 2 hrs followed by incubation with compound for 12 hrs by Western blot analysis; format: functional, cell-based
In short: (§2)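 HepG2 cells grown to confluence were pretreated 2 h with 2 mM 3-MA (autophagy inhibitor) or 2 mM 4-PBA (ER stress inhibitor), then exposed to compound for 12 h. Proteins (40–80 µg, RIPA lysate) were resolved by SDS-PAGE and blotted for PARP, cleaved caspase-3/-9, Bcl-2 and Bax, with chemiluminescent detection.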

[4] = molecular target: T1, Nuclear receptor subfamily 4immunitygroup A member 1 (Homo sapiens, UniProt P22736); assay: Modulation of Nur77 in human HepG2 cells assessed as induction of Nur77 translocation into cytoplasm from nucleus at 2 uM incubated for 6 hrs by DAPI staining based immunofluorescence assay; format: cell-based; details: filed as modulator
T1 sequence (P22736 whole entry): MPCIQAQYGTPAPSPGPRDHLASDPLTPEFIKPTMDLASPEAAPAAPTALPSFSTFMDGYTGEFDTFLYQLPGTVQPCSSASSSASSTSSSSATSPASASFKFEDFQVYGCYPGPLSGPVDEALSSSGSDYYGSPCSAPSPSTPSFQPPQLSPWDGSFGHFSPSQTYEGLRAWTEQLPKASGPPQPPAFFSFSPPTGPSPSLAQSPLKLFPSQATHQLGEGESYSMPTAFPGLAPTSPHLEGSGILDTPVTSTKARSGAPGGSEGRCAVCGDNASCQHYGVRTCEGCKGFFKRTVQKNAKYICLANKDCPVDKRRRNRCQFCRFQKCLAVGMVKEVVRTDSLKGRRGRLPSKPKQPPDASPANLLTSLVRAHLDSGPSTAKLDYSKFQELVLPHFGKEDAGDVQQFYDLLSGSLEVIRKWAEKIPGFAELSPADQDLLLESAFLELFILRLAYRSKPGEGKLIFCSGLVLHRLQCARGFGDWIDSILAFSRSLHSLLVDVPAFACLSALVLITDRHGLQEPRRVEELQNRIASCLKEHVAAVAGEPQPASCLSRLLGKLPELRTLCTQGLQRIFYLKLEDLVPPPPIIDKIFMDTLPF
In short: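 HepG2 exposed to 2.0 µM for set times, fixed (4% paraformaldehyde), permeabilised (0.1% Triton X-100), BSA-blocked, incubated 1 h with anti-Nur77 (1:500) then FITC or Cy3 anti-rabbit IgG; nuclei DAPI-stained; confocal imaging.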

HepG2 [5] = assay: Upregulation of RARgamma expression in human HepG2 cells at 2 uM incubated for 2 to 12 hrs by Western blot analysis; format: functional, cell-based; details: time 2-12 hrs
In short: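 HepG2 cells given 2.0 µM for the indicated times. RXRα, RARγ and Nur77 detected by western blot: RIPA lysis with protease and phosphatase inhibitors, 40-80 µg protein by SDS-PAGE, nitrocellulose, 5% milk block, primary antibody overnight, HRP secondary, chemiluminescence read-out.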

HepG2 [6] = assay: Upregulation of Nur77 expression in human HepG2 cells pretreated with nuclear export inhibitor, LMB followed by incubation with compound for 12 hrs by western blot analysis; format: functional, cell-based
HepG2 [7] = assay: Antitumor activity against human HepG2 cells xenografted in BALB/c mouse assessed as induction of autophagy by measuring increase in Beclin1 level in tumor tissue at 10 to 20 mg/kg/day, ip administered for 15 days by immunohistochemical analysis; format: functional, organism-based; details: dose 10-20 mg/kg/day, time 15.0 day
In short: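 HepG2 cells (5×10^6) injected subcutaneously into flanks of 4-week-old male Balb/c nude mice. At about 100 mm³, 15 mice were randomized to vehicle, 10 or 20 mg/kg i.p. once daily for 15 days. Tumors were then excised for immunostaining of paraffin sections (5 μm) or for western blot.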

HepG2 [8] = assay: Disruption of mitochondrial membrane potential in human HepG2 cells transfected with shNur77 assessed as green fluorescence intensity at 2 uM incubated for 12 hrs by JC-1 staining based flow cytometry (reference value: 44890 units); format: functional
[9] = molecular target: T1, Nuclear receptor subfamily 4immunitygroup A member 1; assay: Binding affinity to Nur77 ligand binding domain (unknown origin) assessed as decrease in fluorescence intensity of protein at 332 nm at 0.2 to 4 uM by fluorescence titration based analysis; details: filed as modulator, dose 0.2-4 µM
In short: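 Intrinsic tryptophan fluorescence quench: 1 μM Nur77-LBD titrated with 0–4 μM ligand in about 0.2 μM steps (20 points). After 30 min at room temperature, read at 25 °C, excitation 280 nm, emission 340 nm. KD fitted to a two-state 1:1 complex model.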

QGY-7703 [10] = assay: Induction of endoplasmic reticulum stress in human QGY-7703 cells assessed as increase in TRB3 protein expression incubated for 12 hrs by Western blot analysis; format: functional, cell-based; details: dose 0.5-2 µM; in short: as §1
HepG2 [11] = assay: Antiproliferative activity against human HepG2 cells assessed as reduction in cell viability at 2 uM by MTT assay; format: functional, cell-based; details: time 12-48 hrs, TDE = time-dependent effect
In short: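 Cells treated with 2.0 µM over a time course; viability read by MTT. HepG2, SMMC-7721 kept in DMEM, QGY-7703 in RPMI 1640, with 10% FBS at 37 °C and 5% CO2.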

HepG2 [12] = assay: Antiproliferative activity against human HepG2 cells assessed as reduction in cell viability incubated for 48 hrs by MTT assay; format: functional, cell-based; details: HepG2, 48 h
In short: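 MTT assay after 48 h exposure at six concentrations, range chosen by cytotoxicity. Inhibition = (ODcontrol − ODtest)/ODcontrol × 100%; IC50 is the concentration halving OD versus untreated cells. Means ± SD of three independent determinations. HepG2 and SMMC-7721 grown in DMEM, QGY-7703 and LO2 in RPMI 1640, with 10% FBS at 37 °C.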

QGY-7703 [13] = assay: Induction of autophagy in human QGY-7703 cells assessed as increase in Beclin 1 expression measured after 12 hrs by Western blot analysis; format: functional, cell-based; details: dose 0.5-2 µM; in short: as §1
HepG2 [14] = assay: Induction of apoptosis in human HepG2 cells assessed as cleaved caspase-3 expression at 2 uM pretreated with ER stress inhibitor, 4-PBA for 2 hrs followed by incubation with compound for 12 hrs by Western blot analysis; format: functional, cell-based; in short: as §2
HepG2 [15] = assay: Induction of apoptosis in human HepG2 cells transfected with shRNA assessed as late apoptotic cells at 2 uM incubated for 12 hrs by Annexin V-FITC/PI staining based flow cytometry (reference value: 2.18%); format: functional

`COc1cccc2c(Nc3ccc4[nH]c(C(=O)N/N=C/c5ccc(SC)cc5)cc4c3)cc(C)nc12` was tested, and the Activity (HepG2 [1]) was 18.5%, the Activity (SMMC-7721) was “Dose-dependent effect” and the Activity (HepG2 [2]) was “Dose-dependent effect”. For the same compound, the Activity (HepG2 [3]) was “inactive”, the Activity [4] was “Active” and the Activity (HepG2 [5]) was “inactive”. For the same compound, the Activity (HepG2 [6]) was “Active”, the Activity (HepG2 [7]) was “Active” and the Activity (HepG2 [8]) was 52452 U. For the same compound, the Activity [9] was “Active”, the Activity (QGY-7703 [10]) was “Dose-dependent effect” and the Activity (HepG2 [11]) was “Tde”. For the same compound, the IC50 (HepG2 [12]) was 600 nM, the Activity (QGY-7703 [13]) was “Dose-dependent effect” and the Activity (HepG2 [14]) was “inactive”. The Activity (HepG2 [15]) was 23%.
